From ChEMBL document CHEMBL4689842, “EUbOPEN Chemogenomics Library wave 1” (2021)
Where “and” joins values, the source holds several entries; their conditions need not be identical. Equal values may be shown once.

System: HEK-293T
Assay: Multiplex assay against HEK293T;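 on Population Tubulin-Different-Phenotype (%): share of the cells with healthy nuclei that show this phenotype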
Format: toxicity, cell-based
Conditions: human
Method in brief: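 Live cells were stained at seeding with Hoechst33342, BioTracker Green Microtubule Cytoskeleton Dye, MitoTracker Red and Annexin V Alexa Fluor 680, then imaged on a CQ1 microscope at 37°C and 5% CO2 after compound addition. CellPathfinder machine-learning gating split cells into Hoechst high-intensity objects or normal cells. Normal cells were split into healthy, pyknosed or fragmented nuclei, and pyknosed cells into mitotic or apoptotic. Tubulin, mitochondrial-mass and membrane-permeability phenotypes are per cents of healthy-nucleus cells.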

[1] = 12 h, 1 µM, compound concentration 1 uM, replicate 1
[2] = 12 h, 1 µM, compound concentration 1 uM, replicate 2
[3] = 12 h, 10 µM, compound concentration 10 uM, replicate 1
[4] = 12 h, 10 µM, compound concentration 10 uM, replicate 2
[5] = 24 h, 1 µM, compound concentration 1 uM, replicate 1
[6] = 24 h, 1 µM, compound concentration 1 uM, replicate 2
[7] = 24 h, 10 µM, compound concentration 10 uM, replicate 1
[8] = 24 h, 10 µM, compound concentration 10 uM, replicate 2
[9] = 48 h, 10 µM, compound concentration 10 uM, replicate 1
[10] = 48 h, 10 µM, compound concentration 10 uM, replicate 2

CN[C@@H]1C[C@H]2O[C@@](C)([C@@H]1OC)n1c3ccccc3c3c4c(c5c6ccccc6n2c5c31)C(=O)NC4 [STAUROSPORINE]
Population Apoptotic (%) [1]: 27% | Population Fragmented Nuclei (%) [1]: 37% | Population Healthy Nuclei (%) [1]: 16% | Population Hoechst High Intensity Objects (%) [1]: 15% | Population Membrane Permeable-Phenotype (%) [1]: 16% | Population Mitochondria Different-Phenotype (%) [1]: 9% | Population Mitotic Cells (%) [1]: 72% | Population Normal (%) [1]: 84% | Population Pyknosed Nuclei (%) [1]: 46% | Population Tubulin-Different-Phenotype (%) [1]: 32% | Population Apoptotic (%) [2]: 9% | Population Fragmented Nuclei (%) [2]: 18% | Population Healthy Nuclei (%) [2]: 35% | Population Hoechst High Intensity Objects (%) [2]: 10% | Population Membrane Permeable-Phenotype (%) [2]: 12% | Population Mitochondria Different-Phenotype (%) [2]: 13% | Population Mitotic Cells (%) [2]: 90% | Population Normal (%) [2]: 89% | Population Tubulin-Different-Phenotype (%) [2]: 74% | Population Apoptotic (%) [3]: 31% and 93% and 82% | Population Fragmented Nuclei (%) [3]: 37% and 33% and 30% | Population Hoechst High Intensity Objects (%) [3]: 15% and 23% and 17% | Population Membrane Permeable-Phenotype (%) [3]: 20% and 15% | Population Normal (%) [3]: 84% and 76% and 82% | Population Pyknosed Nuclei (%) [3]: 48% and 65% and 66% | Population Tubulin-Different-Phenotype (%) [3]: 25% and 33% and 57% | Population Hoechst High Intensity Objects (%) [4]: 20% and 22% and 11% | Population Mitochondria Different-Phenotype (%) [4]: 23% and 35% and 18% | Population Normal (%) [4]: 79% and 77% and 88% | Population Pyknosed Nuclei (%) [4]: 52% and 55% and 35% | Population Apoptotic (%) [5]: 48% | Population Fragmented Nuclei (%) [5]: 35% | Population Healthy Nuclei (%) [5]: 17% | Population Hoechst High Intensity Objects (%) [5]: 15% | Population Membrane Permeable-Phenotype (%) [5]: 18% | Population Mitochondria Different-Phenotype (%) [5]: 16% | Population Mitotic Cells (%) [5]: 51% | Population Normal (%) [5]: 84% | Population Pyknosed Nuclei (%) [5]: 46% | Population Tubulin-Different-Phenotype (%) [5]: 29% | Population Apoptotic (%) [6]: 28% | Population Fragmented Nuclei (%) [6]: 16% | Population Healthy Nuclei (%) [6]: 30% | Population Hoechst High Intensity Objects (%) [6]: 14% | Population Membrane Permeable-Phenotype (%) [6]: 10% | Population Mitochondria Different-Phenotype (%) [6]: 25% | Population Mitotic Cells (%) [6]: 71% | Population Normal (%) [6]: 85% | Population Pyknosed Nuclei (%) [6]: 52% | Population Tubulin-Different-Phenotype (%) [6]: 73% | Population Apoptotic (%) [7]: 58% and 87% and 91% | Population Fragmented Nuclei (%) [7]: 37% and 33% and 27% | Population Hoechst High Intensity Objects (%) [7]: 19% and 21% and 24% | Population Normal (%) [7]: 80% and 75% | Population Pyknosed Nuclei (%) [7]: 46% and 65% and 70% | Population Fragmented Nuclei (%) [8]: 12% and 32% | Population Hoechst High Intensity Objects (%) [8]: 13% and 29% and 22% | Population Membrane Permeable-Phenotype (%) [8]: 12% and 14% | Population Mitochondria Different-Phenotype (%) [8]: 25% and 57% and 62% | Population Normal (%) [8]: 86% and 70% and 77% | Population Pyknosed Nuclei (%) [8]: 48% and 55% and 66% | Population Tubulin-Different-Phenotype (%) [8]: 86% and 61% and 87% | Population Apoptotic (%) [9]: 96% and 92% | Population Fragmented Nuclei (%) [9]: 36% and 37% | Population Healthy Nuclei (%) [9]: 0% and 1% | Population Hoechst High Intensity Objects (%) [9]: 22% and 19% | Population Membrane Permeable-Phenotype (%) [9]: 0% | Population Mitochondria Different-Phenotype (%) [9]: 100% and 80% | Population Mitotic Cells (%) [9]: 3% and 7% | Population Normal (%) [9]: 77% and 80% | Population Pyknosed Nuclei (%) [9]: 62% | Population Tubulin-Different-Phenotype (%) [9]: 100% and 60% | Population Apoptotic (%) [10]: 97% and 93% | Population Fragmented Nuclei (%) [10]: 23% and 21% | Population Healthy Nuclei (%) [10]: 19% and 17% | Population Hoechst High Intensity Objects (%) [10]: 21% and 26% | Population Membrane Permeable-Phenotype (%) [10]: 6% and 5% | Population Mitochondria Different-Phenotype (%) [10]: 66% and 73% | Population Mitotic Cells (%) [10]: 2% and 6% | Population Normal (%) [10]: 73% | Population Pyknosed Nuclei (%) [10]: 57% and 61% | Population Tubulin-Different-Phenotype (%) [10]: 72% and 84%

CN1CCN(C(=O)C(C)(C)c2ccc(C(=O)Nc3cn4cc(-c5cc(C(C)(C)C)cc(C(C)(C)C)c5)ccc4n3)cc2)CC1 [T3-CLK-N]
Population Apoptotic (%) [1]: 14% | Population Fragmented Nuclei (%) [1]: 15% | Population Healthy Nuclei (%) [1]: 58% | Population Hoechst High Intensity Objects (%) [1]: 12% | Population Membrane Permeable-Phenotype (%) [1]: 5% | Population Mitochondria Different-Phenotype (%) [1]: 7% | Population Mitotic Cells (%) [1]: 85% | Population Normal (%) [1]: 87% | Population Pyknosed Nuclei (%) [1]: 25% | Population Tubulin-Different-Phenotype (%) [1]: 9% | Total Cell Count [1]: 642 | Population Apoptotic (%) [2]: 10% | Population Fragmented Nuclei (%) [2]: 6% | Population Healthy Nuclei (%) [2]: 84% | Population Hoechst High Intensity Objects (%) [2]: 2% | Population Membrane Permeable-Phenotype (%) [2]: 4% | Population Mitochondria Different-Phenotype (%) [2]: 13% | Population Mitotic Cells (%) [2]: 89% | Population Normal (%) [2]: 97% | Population Pyknosed Nuclei (%) [2]: 9% | Population Tubulin-Different-Phenotype (%) [2]: 21% | Total Cell Count [2]: 1407 | Population Apoptotic (%) [3]: 21% | Population Fragmented Nuclei (%) [3]: 16% | Population Healthy Nuclei (%) [3]: 46% | Population Hoechst High Intensity Objects (%) [3]: 18% | Population Membrane Permeable-Phenotype (%) [3]: 11% | Population Mitochondria Different-Phenotype (%) [3]: 13% | Population Mitotic Cells (%) [3]: 78% | Population Normal (%) [3]: 81% | Population Pyknosed Nuclei (%) [3]: 36% | Population Tubulin-Different-Phenotype (%) [3]: 30% | Total Cell Count [3]: 631 | Population Apoptotic (%) [4]: 23% | Population Fragmented Nuclei (%) [4]: 3% | Population Healthy Nuclei (%) [4]: 80% | Population Hoechst High Intensity Objects (%) [4]: 4% | Population Membrane Permeable-Phenotype (%) [4]: 4% | Population Mitochondria Different-Phenotype (%) [4]: 26% | Population Mitotic Cells (%) [4]: 76% | Population Normal (%) [4]: 95% | Population Pyknosed Nuclei (%) [4]: 15% | Population Tubulin-Different-Phenotype (%) [4]: 63% | Total Cell Count [4]: 884 | Population Apoptotic (%) [5]: 16% | Population Fragmented Nuclei (%) [5]: 12% | Population Healthy Nuclei (%) [5]: 76% | Population Hoechst High Intensity Objects (%) [5]: 10% | Population Membrane Permeable-Phenotype (%) [5]: 14% | Population Mitochondria Different-Phenotype (%) [5]: 5% | Population Mitotic Cells (%) [5]: 83% | Population Normal (%) [5]: 89% | Population Pyknosed Nuclei (%) [5]: 10% | Population Tubulin-Different-Phenotype (%) [5]: 19% | Total Cell Count [5]: 686 | Population Apoptotic (%) [6]: 4% | Population Fragmented Nuclei (%) [6]: 10% | Population Healthy Nuclei (%) [6]: 84% | Population Hoechst High Intensity Objects (%) [6]: 4% | Population Membrane Permeable-Phenotype (%) [6]: 9% | Population Mitochondria Different-Phenotype (%) [6]: 8% | Population Mitotic Cells (%) [6]: 95% | Population Normal (%) [6]: 95% | Population Pyknosed Nuclei (%) [6]: 5% | Population Tubulin-Different-Phenotype (%) [6]: 40% | Total Cell Count [6]: 1792 | Population Apoptotic (%) [7]: 27% | Population Fragmented Nuclei (%) [7]: 20% | Population Healthy Nuclei (%) [7]: 46% | Population Hoechst High Intensity Objects (%) [7]: 21% | Population Membrane Permeable-Phenotype (%) [7]: 8% | Population Mitochondria Different-Phenotype (%) [7]: 23% | Population Mitotic Cells (%) [7]: 72% | Population Normal (%) [7]: 78% | Population Pyknosed Nuclei (%) [7]: 33% | Population Tubulin-Different-Phenotype (%) [7]: 56% | Total Cell Count [7]: 614 | Population Apoptotic (%) [8]: 17% | Population Fragmented Nuclei (%) [8]: 4% | Population Healthy Nuclei (%) [8]: 88% | Population Hoechst High Intensity Objects (%) [8]: 3% | Population Membrane Permeable-Phenotype (%) [8]: 7% | Population Mitochondria Different-Phenotype (%) [8]: 37% | Population Mitotic Cells (%) [8]: 82% | Population Normal (%) [8]: 96% | Population Pyknosed Nuclei (%) [8]: 6% | Population Tubulin-Different-Phenotype (%) [8]: 82% | Total Cell Count [8]: 947
